Measured values pooled from the literature.
Each line is one published result; the experiments were not run side by side.

| SMILES | tested on | test | test system | setting | endpoint | value |
| --- | --- | --- | --- | --- | --- | --- |
| C[C@@H]1CN2c3c(cc4c(N5C(=O)OC[C@@H]5C)noc4c3F)CC3(C(=O)NC(=O)NC3=O)[C@H]2[C@H](C)O1 | Klebsiella pneumoniae | microbial growth, broth dilution | ATCC10031 | – | MIC | 0.25 µg/mL |
| Oc1c(Cl)cc(Cl)cc1-c1[nH]c(Cl)c(Cl)c1Cl | Streptococcus pneumoniae | microbial growth | ATCC49619 | – | MIC | 0.13 µM |
| N.N.[Cl][Pt][Cl] | A2780 | cell growth or viability, MTT | – | – | IC50 | 0.31 µM |
| Cc1c2ccncc2c(C)c2c1[nH]c1ccccc12 | Caco-2 | cell growth or viability, SRB | – | 72 h | GI50 | 4.91 µM |
| COc1ccc(-c2c(-c3ccc(C#N)c(F)c3)nc(N3CCC(N)CC3)n(C)c2=O)cc1F | TC-32 | cell growth or viability, resazurin | – | – | IC50 | 36 µM |
| O=c1ccc2nc3ccc(OCc4ccc([N+](=O)[O-])o4)cc3oc-2c1 | Klebsiella pneumoniae | microbial growth | – | 24 h | MIC | > 32 µg/mL |
| COc1ccc(Nc2nn3c(-c4ccccc4)ccnc3c2C(=O)Nc2ccccc2)cc1 | Caco-2 | cell growth or viability, MTT | – | 25 µg/mL, 48 h, serum-free | viability | 56.6% |
| Oc1c(Br)cc(Br)cc1-c1[nH]c(Br)c(Br)c1Br | Streptococcus pneumoniae | microbial growth | ATCC49619 | – | MIC | 0.04 µM |
| O=c1ccc2nc3ccc(O)cc3oc-2c1 | Klebsiella pneumoniae | microbial growth | – | 24 h | MIC | > 32 µg/mL |
